Experimental data reported in PMC9200056 (Chemical Science, 2022).
Non-standard residues stand in square brackets, D forms with d. *: point of attachment. 1Nal = N[C@@H](Cc1cccc2ccccc12)C(=O)O; ACC = NC(=O)Cc1cc(=O)oc2cc(N*)ccc12; Igl = N[C@H](C(=O)O)C1Cc2ccccc2C1; hArg = N=C(N)NCCCC[C@H](N)C(=O)O; Dab = NCC[C@H](N)C(=O)O; Cbz = O=C(OCc1ccccc1)*

Columns and labels:
Assay type in all cases: biochemical
fXa (factor Xa) [1] = molecular target: T1, fXa (factor Xa) (Homo sapiens, UniProt P00742); assay: Initial substrate screening; conditions: 1 μM substrate, relative to SMX15
T1 sequence (P00742 235-488 limits assumed): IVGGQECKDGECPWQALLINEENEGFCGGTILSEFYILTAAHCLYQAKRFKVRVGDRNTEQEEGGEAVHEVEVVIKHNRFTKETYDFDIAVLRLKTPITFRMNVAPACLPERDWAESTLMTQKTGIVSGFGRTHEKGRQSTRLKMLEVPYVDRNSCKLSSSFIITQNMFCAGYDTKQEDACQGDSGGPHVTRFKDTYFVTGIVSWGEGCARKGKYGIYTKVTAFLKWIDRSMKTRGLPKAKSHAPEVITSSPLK
T1 sequence (P00742 41-179 partner limits assumed): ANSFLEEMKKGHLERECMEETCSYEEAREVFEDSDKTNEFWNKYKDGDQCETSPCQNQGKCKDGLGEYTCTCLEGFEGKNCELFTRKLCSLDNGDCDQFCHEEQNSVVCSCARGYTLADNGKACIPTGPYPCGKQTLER
Procedure, shortened: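 ACC fluorogenic substrates at 1 μM final, from 10 mM stocks diluted 100-fold in DMSO. fXa (7–100 nM, set per substrate for adequate signal) preincubated 15 min at 37 °C in 20 mM Tris, 150 mM NaCl, 5 mM CaCl2, pH 7.4. Hydrolysis read for 30 min at 37 °C (ex 355, em 460 nm). Linear-phase RFU s−1 normalised to equal enzyme activity, averaged over at least two repeats.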

[2] = molecular target: APC (activated protein C) (Homo sapiens, UniProt P04070); assay: Initial substrate screening; conditions: for increase in activity on exchanging L-Nle(O-Bzl) (SMA4) at P3: initial screening, 1 μM substrate, relative to SMA4
Chain of APC (activated protein C) (P04070 212-461 limits assumed): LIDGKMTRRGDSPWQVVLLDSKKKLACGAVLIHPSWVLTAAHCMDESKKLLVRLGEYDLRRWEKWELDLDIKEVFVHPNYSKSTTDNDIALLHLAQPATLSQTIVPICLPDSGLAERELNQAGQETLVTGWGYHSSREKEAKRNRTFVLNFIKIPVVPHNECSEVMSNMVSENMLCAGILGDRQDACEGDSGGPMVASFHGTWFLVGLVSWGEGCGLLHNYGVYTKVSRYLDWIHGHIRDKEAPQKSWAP
Chain of APC (activated protein C) (P04070 43-197 partner limits assumed): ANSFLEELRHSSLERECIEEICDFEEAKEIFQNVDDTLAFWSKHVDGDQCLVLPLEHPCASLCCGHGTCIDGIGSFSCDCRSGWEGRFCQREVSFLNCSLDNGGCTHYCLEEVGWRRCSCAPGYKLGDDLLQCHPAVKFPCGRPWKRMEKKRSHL
Procedure, shortened: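 Plasma-derived human APC (thrombin–thrombomodulin-activated) was preincubated 15 min at 37 °C in Tris/NaCl/CaCl2 buffer, pH 7.4, then added to ACC substrates at 1 μM final. Final APC was 50–90 nM, chosen per substrate set. ACC release was read at 355/460 nm for 30 min. Rates (RFU s−1) came from the linear portion and were adjusted to equal enzyme activity; at least 2 repeats were averaged.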

fXa (factor Xa) [3] = molecular target: T1, fXa (factor Xa); assay: Substrate kinetics
Procedure, shortened: (§1)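 Purified plasma-derived human enzymes were preincubated 15 min at 37 °C in Tris/NaCl/CaCl2 buffer, pH 7.4. They were added to eight serially diluted ACC substrate concentrations (4.68 nM–741 μM overall). ACC release was followed at 355/460 nm for 30 min at 37 °C to derive kcat, KM and kcat/KM; at least duplicate runs were averaged.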

thrombin [4] = molecular target: T2, thrombin (Homo sapiens, UniProt P00734); assay: Inhibition kinetics; conditions: ratio of kobs/I values
thrombin [5] = molecular target: T2, thrombin; assay: Substrate kinetics; conditions: ratio of kcat/KM values
Procedure, shortened: as §1

fXa (factor Xa) [6] = molecular target: T1, fXa (factor Xa); assay: Inhibition kinetics; conditions: ratio of kobs/I values
APC in human plasma = assay: APC labeling by fluorescent ABP in human plasma; conditions: EDTA plasma diluted 7.5 times, probe 20 μM, 60 min, 37 °C; SDS–PAGE
Procedure, shortened: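 Human plasma from EDTA-anticoagulated whole blood, diluted 7.5-fold in 20 mM Tris, 150 mM NaCl, 5 mM CaCl2, pH 7.4, mixed 1:1 with APC-directed Cy5 probe (1–20 μM), 60 min, 37 °C. SDS/DTT reduction at 95 °C for 5 min, then 12% SDS–PAGE and nitrocellulose blot. Chicken anti-protein C for 7 h, then Alexa 488 secondary. Cy5 imaged at 658 nm, antibody at 488 nm. At least 3 replicates.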

thrombin in human plasma = assay: Thrombin labeling by fluorescent ABP in human plasma; conditions: EDTA plasma diluted 7.5 times, probe 20 μM, 60 min, 37 °C; SDS–PAGE
Procedure, shortened: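 Human plasma from EDTA-anticoagulated whole blood, diluted 7.5-fold in Tris/NaCl/5 mM CaCl2 buffer, pH 7.4, incubated 1:1 with thrombin-directed Cy7 probe (1–20 μM) for 60 min at 37 °C. Reduced in SDS/DTT at 95 °C, run on 12% SDS–PAGE and blotted. Sheep anti-fII for 7 h, then Alexa 680 secondary. Cy7 imaged at 784 nm, antibody at 658 nm. At least 3 replicates.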

Substance: Ac-Arg(NO2)-hArg-1-Nal-Arg-AC C [SMX13]
- change of overall activity on replacing D-Pro (SMX15) at P4 (fXa (factor Xa) [1]): only a slight decrease in the overall activity

Substance: Ac-Gln-hArg-1-Nal-Arg-AC C [SMX14]
- change of overall activity on replacing D-Pro (SMX15) at P4 (fXa (factor Xa) [1]): only a slight decrease in the overall activity

Substance: Ac-K[Dab](Cbz)[Igl]R-{ACC} (SMILES CC(=O)N[C@@H](CCCCN)C(=O)N[C@@H](CCNC(=O)OCc1ccccc1)C(=O)N[C@H](C(=O)N[C@@H](CCCNC(=N)N)C(=O)Nc1ccc2c(CC(N)=O)cc(=O)oc2c1)C1Cc2ccccc2C1) [SMA5]
- cleaved more efficiently than the best natural substrate (SMA54) ([2]; relative to SMA54): approximately 50 fold

Substance: Ac-Lys-Agp-Lys(2-Cl-Z)-Arg-AC C [SMA2]
- increase in activity on exchanging L-Nle(O-Bzl) (SMA4) at P3 [2]: 22 fold

Substance: Ac-Lys-Dab(Z )-Lys(2-Cl-Z)-Arg-AC C [SMA1]
- increase in activity on exchanging L-Nle(O-Bzl) (SMA4) at P3 [2]: 13 fold

Substance: Ac-Lys-Glu(Bzl)-Lys(2-Cl-Z)-Arg-AC C [SMA3]
- increase in activity on exchanging L-Nle(O-Bzl) (SMA4) at P3 [2]: 5.5 fold

Substance: Ac-M[hArg][1Nal]R-{ACC} (SMILES CSCC[C@H](NC(C)=O)C(=O)N[C@@H](CCCCNC(=N)N)C(=O)N[C@@H](Cc1cccc2ccccc12)C(=O)N[C@@H](CCCNC(=N)N)C(=O)Nc1ccc2c(CC(N)=O)cc(=O)oc2c1) [SMX61]
- increase of the kcat/KM value on exchanging D-Pro at P4 (SMX15) for L-Met (fXa (factor Xa) [3]; fXa, relative to SMX15): 55%

Substance: Ac-[dP][hArg][1Nal]R-{ACC} (SMILES CC(=O)N1CCC[C@@H]1C(=O)N[C@@H](CCCCNC(=N)N)C(=O)N[C@@H](Cc1cccc2ccccc12)C(=O)N[C@@H](CCCNC(=N)N)C(=O)Nc1ccc2c(CC(N)=O)cc(=O)oc2c1) [SMX15]
- times more hydrolyzed by fXa than by thrombin (fXa (factor Xa) [3]; ratio of kcat/KM values): 358 times

Substance: Ac–hCha–Cys(MeBzl)–Pip–Arg^P(OPh)2 [I-SMII22]
- kobs/I selectivity: thrombin inhibition more rapid than APC (thrombin [4]): 348 fold
- kobs/I selectivity: thrombin inhibition more rapid than fXa (thrombin [4]): 2087 fold

Substance: Ac–hCha–Cys(MeBzl)–Pip–Arg–ACC [SMII22]
- kcat/KM selectivity for thrombin over APC (thrombin [5]): 3383 fold
- kcat/KM selectivity for thrombin over fXa (thrombin [5]): 162 fold

Substance: Cy3–6-Ahx–DPro–hArg–1-Nal–Arg^P(OPh)2 [P-SMX152]
- inhibition of APC less efficient than fXa (fXa (factor Xa) [6]): 75 fold

Substance: Cy5–6-Ahx–Lys–Dab(Z)–Lys–Arg^P(OPh)2 [P-SMA172]
- off-target labeling in human plasma at 20 μM probe (APC in human plasma): only minor additional labeling between 25 and 35 kDa

Substance: Cy7–6-Ahx–hCha–Cys(MeBzl)–Pip–Arg^P(OPh)2 [P-SMII222]
- selectivity of thrombin labeling in human plasma at 20 μM probe (thrombin in human plasma): selectivity was maintained with thrombin labeling
